In ChEMBL document CHEMBL1833957, “P1-substituted symmetry-based human immunodeficiency virus protease inhibitors with potent antiviral activity against drug-resistant viruses” (J Med Chem, 2011):

How the values were obtained:
[1] = system: Human immunodeficiency virus 1; assay: Antiviral activity against wild type HIV1 pNL4-3 infected in human MT4 cells assessed as inhibition of virus-induced cell death after 5 days by MTT assay in presence of 50% human serum; assay type: functional, organism-based; details: Human immunodeficiency virus 1, pNL4-3, MT4, 120 h
[2] = system: Human immunodeficiency virus 1; assay: Antiviral activity against HIV1 A17 harboring protease L10F, V32I, M46I, I47V, Q58E and I84V mutant infected in human MT4 cells assessed as inhibition of virus-induced cell death after 5 days by MTT assay relative to wild type HIV1 pNL4-3; assay type: functional
[3] = system: Human immunodeficiency virus 1; assay: Antiviral activity against HIV1 B26 harboring protease L33F, K45I, M46I, I50V, A71V and V82F mutant infected in human MT4 cells assessed as inhibition of virus-induced cell death after 5 days by MTT assay relative to wild type HIV1 pNL4-3; assay type: functional
[4] = system: Human immunodeficiency virus 1; assay: Antiviral activity against wild type HIV1 pNL4-3 infected in human MT4 cells assessed as inhibition of virus-induced cell death after 5 days by MTT assay; assay type: functional, organism-based; details: Human immunodeficiency virus 1, pNL4-3, MT4, 120 h
Procedure, shortened: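 EC50 measured against wild-type virus in MT-4 cells, with no human serum added.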

[5] = system: Human immunodeficiency virus 1; assay: Antiviral activity against HIV1 isolate 1 harboring protease L10I, E35D, N37D, M46I, I54V, G57R, L63P, A71V, T74P, I84V, L90M, I93L mutant infected in human MT4 cells assessed as inhibition of virus-induced cell death after 5 days by MTT assay relative to wild type HIV1 pNL4-3; assay type: functional
[6] = system: Human immunodeficiency virus 1; assay: Antiviral activity against HIV1 harboring protease L10I, I13V, G16A, Q18H, L33F, N37D, M46I, I54V, G57R, Q61H,I62V, L63P, A71L, I72T, L76V, V77I, V82A, N88G, L90M, I93L mutant infected in human MT4 cells assessed as inhibition of virus-induced cell death after 5 days by MTT assay relative to wild type HIV1 pNL4-3; assay type: functional
[7] = Oral bioavailability in rat at 5 mg/kg; assay type: ADME, organism-based; details: in vivo
[8] = Oral bioavailability in rat at 5 mg/kg co-administered with 5 mg/kg of CYP3A4 inhibitor ritonavir relative to iv dose without ritonavir co-administration; assay type: ADME, organism-based; details: in vivo
Procedure, shortened: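 Rats given 5 mg/kg orally with 5 mg/kg ritonavir. Bioavailability (%) is calculated against an IV dose given without ritonavir.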

[9] = Cmax in rat at 5 mg/kg, po co-administered with 5 mg/kg of CYP3A4 inhibitor ritonavir; assay type: ADME, organism-based; parameters: dose 5 mg/kg, route oral; details: in vivo
Procedure, shortened: (§1)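 Rats given 5 mg/kg orally together with 5 mg/kg ritonavir. Plasma Cmax is reported in μg/mL and AUC in μg h/mL.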

[10] = AUC in rat at 5 mg/kg, po co-administered with 5 mg/kg of CYP3A4 inhibitor ritonavir; assay type: ADME, organism-based; details: plasma; procedure, shortened: as §1

## COC(=O)N[C@H](C(=O)N[C@@H](Cc1ccccc1)C[C@H](O)[C@H](Cc1ccc(-c2ccncc2)cc1)NC(=O)[C@@H](NC(=O)OC)C(C)(C)C)C(C)(C)C
[1]
  EC50: 34 nM
[2]
  fold change (FC): 2
[3]
  fold change (FC): 3
[4]
  EC50: 13 nM

## COC(=O)N[C@H](C(=O)N[C@@H](Cc1ccccc1)C[C@H](O)[C@H](Cc1ccc(-c2ccc(F)nc2)cc1)NC(=O)[C@@H](NC(=O)OC)C(C)(C)C)C(C)(C)C
[1]
  EC50: 14 nM
[2]
  fold change (FC): 12
[3]
  fold change (FC): 14
[5]
  fold change (FC): 58
[6]
  fold change (FC): 7
[4]
  EC50: 3 nM

## COC(=O)N[C@H](C(=O)N[C@@H](Cc1ccccc1)C[C@H](O)[C@H](Cc1ccc(-c2ccnc(F)c2)cc1)NC(=O)[C@@H](NC(=O)OC)C(C)(C)C)C(C)(C)C
[1]
  EC50: 7 nM
[2]
  fold change (FC): 10
[3]
  fold change (FC): 10
[5]
  fold change (FC): 30
[6]
  fold change (FC): 2
[4]
  EC50: 2 nM

## COC(=O)N[C@H](C(=O)N[C@@H](Cc1ccccc1)C[C@H](O)[C@H](Cc1ccc(-c2ccc(C#N)nc2)cc1)NC(=O)[C@@H](NC(=O)OC)C(C)(C)C)C(C)(C)C
[1]
  EC50: 23 nM
[2]
  fold change (FC): 8
[3]
  fold change (FC): 12
[5]
  fold change (FC): 16
[6]
  fold change (FC): 3
[4]
  EC50: 6 nM

## COC(=O)N[C@H](C(=O)N[C@@H](Cc1ccccc1)C[C@H](O)[C@H](Cc1ccc(-c2ccc(CO)nc2)cc1)NC(=O)[C@@H](NC(=O)OC)C(C)(C)C)C(C)(C)C
[1]
  EC50: 45 nM
[2]
  fold change (FC): 0.2
[3]
  fold change (FC): 0.6
[5]
  fold change (FC): 12
[6]
  fold change (FC): 2
[4]
  EC50: 14 nM

## COC(=O)N[C@H](C(=O)N[C@@H](Cc1ccccc1)C[C@H](O)[C@H](Cc1ccc(-c2cnccn2)cc1)NC(=O)[C@@H](NC(=O)OC)C(C)(C)C)C(C)(C)C
[1]
  EC50: 151 nM
[2]
  fold change (FC): 7
[3]
  fold change (FC): 4
[4]
  EC50: 54 nM

## COC(=O)N[C@H](C(=O)N[C@@H](Cc1ccccc1)C[C@H](O)[C@H](Cc1ccc(-c2cncnc2)cc1)NC(=O)[C@@H](NC(=O)OC)C(C)(C)C)C(C)(C)C
[1]
  EC50: 58 nM
[2]
  fold change (FC): 41
[3]
  fold change (FC): 74
[4]
  EC50: 2 nM

## COC(=O)N[C@H](C(=O)N[C@@H](Cc1ccccc1)C[C@H](O)[C@H](Cc1ccc(-c2ccccc2)cc1)NC(=O)[C@@H](NC(=O)OC)C(C)(C)C)C(C)(C)C
[1]
  EC50: 95 nM
[2]
  fold change (FC): 21
[3]
  fold change (FC): 12
[4]
  EC50: 4 nM

## COC(=O)N[C@H](C(=O)N[C@@H](Cc1ccccc1)C[C@H](O)[C@H](Cc1ccc(-c2cccc(CO)c2)cc1)NC(=O)[C@@H](NC(=O)OC)C(C)(C)C)C(C)(C)C
[1]
  EC50: 92 nM
[2]
  fold change (FC): 1
[3]
  fold change (FC): 1
[5]
  fold change (FC): 52
[6]
  fold change (FC): 4
[4]
  EC50: 21 nM

## COC(=O)N[C@H](C(=O)N[C@@H](Cc1ccccc1)C[C@H](O)[C@H](Cc1ccc(-c2ccc(CO)cc2)cc1)NC(=O)[C@@H](NC(=O)OC)C(C)(C)C)C(C)(C)C
[1]
  EC50: 18 nM
[2]
  fold change (FC): 2
[3]
  fold change (FC): 2
[5]
  fold change (FC): 45
[6]
  fold change (FC): 2
[7]
  bioavailability: 0%
[8]
  bioavailability: 0.3%
[9]
  Cmax: 10 ng/mL
[10]
  AUC: 10 ng·h/mL
[4]
  EC50: 5 nM

## CNC(=O)c1ccc(-c2ccc(C[C@H](NC(=O)[C@@H](NC(=O)OC)C(C)(C)C)[C@@H](O)C[C@H](Cc3ccccc3)NC(=O)[C@@H](NC(=O)OC)C(C)(C)C)cc2)cc1
[1]
  EC50: 56 nM
[2]
  fold change (FC): 1
[3]
  fold change (FC): 1
[5]
  fold change (FC): 7
[6]
  fold change (FC): 1
[4]
  EC50: 4 nM

## CNC(=O)c1cccc(-c2ccc(C[C@H](NC(=O)[C@@H](NC(=O)OC)C(C)(C)C)[C@@H](O)C[C@H](Cc3ccccc3)NC(=O)[C@@H](NC(=O)OC)C(C)(C)C)cc2)c1
[1]
  EC50: 842 nM
[2]
  fold change (FC): 0.4
[3]
  fold change (FC): 0.5
[4]
  EC50: 159 nM

## COC(=O)N[C@H](C(=O)N[C@@H](Cc1ccccc1)C[C@H](O)[C@H](Cc1ccc(-c2ccc(C(C)=O)cc2)cc1)NC(=O)[C@@H](NC(=O)OC)C(C)(C)C)C(C)(C)C
[1]
  EC50: 3 nM
[2]
  fold change (FC): 9
[3]
  fold change (FC): 8
[5]
  fold change (FC): 28
[6]
  fold change (FC): 4
[7]
  bioavailability: 0%
[8]
  bioavailability: 27%
[9]
  Cmax: 50 ng/mL
[10]
  AUC: 220 ng·h/mL
[4]
  EC50: 1 nM

## COC(=O)N[C@H](C(=O)N[C@@H](Cc1ccccc1)C[C@H](O)[C@H](Cc1ccc(-c2ccc(O)cc2)cc1)NC(=O)[C@@H](NC(=O)OC)C(C)(C)C)C(C)(C)C
[1]
  EC50: 71 nM
[2]
  fold change (FC): 3
[3]
  fold change (FC): 3
[4]
  EC50: 13 nM

## COC(=O)N[C@H](C(=O)N[C@@H](Cc1ccccc1)C[C@H](O)[C@H](Cc1ccc(-c2ccc(N)cc2)cc1)NC(=O)[C@@H](NC(=O)OC)C(C)(C)C)C(C)(C)C
[1]
  EC50: 38 nM
[2]
  fold change (FC): 7
[3]
  fold change (FC): 9
[5]
  fold change (FC): 45
[6]
  fold change (FC): 7
[4]
  EC50: 6 nM

## COC(=O)N[C@H](C(=O)N[C@H](Cc1ccc(-c2ccccn2)cc1)C[C@H](O)[C@H](Cc1ccccc1)NC(=O)[C@@H](N1CCN(Cc2cccc(C(C)(C)O)n2)C1=O)C(C)(C)C)C(C)(C)C
[2]
  fold change (FC): 3
[3]
  fold change (FC): 7
[5]
  fold change (FC): 57
[6]
  fold change (FC): 2

## Cc1cccc(C)c1OCC(=O)N[C@@H](Cc1ccccc1)[C@@H](O)C[C@H](Cc1ccccc1)NC(=O)[C@H](C(C)C)N1CCCNC1=O [LOPINAVIR]
[2]
  fold change (FC): 59
[3]
  fold change (FC): 211
[5]
  fold change (FC): 62
[6]
  fold change (FC): 234
